Calls of active or inactive are those of the source. No cut-off for these calls is given here.
Experiments:
[1] = target: T1, Polyunsaturated fatty acid 5-lipoxygenase (Homo sapiens) (UniProt P09917); assay: Inhibition of recombinant human 5-LO expressed in Escherichia coli BL21 (DE3) using 2.5 to 80 uM arachidonic acid as substrate […] followed by CaCl2 and substrate addition measured after 10 mins by RP-HPLC analysis
T1 sequence (whole entry): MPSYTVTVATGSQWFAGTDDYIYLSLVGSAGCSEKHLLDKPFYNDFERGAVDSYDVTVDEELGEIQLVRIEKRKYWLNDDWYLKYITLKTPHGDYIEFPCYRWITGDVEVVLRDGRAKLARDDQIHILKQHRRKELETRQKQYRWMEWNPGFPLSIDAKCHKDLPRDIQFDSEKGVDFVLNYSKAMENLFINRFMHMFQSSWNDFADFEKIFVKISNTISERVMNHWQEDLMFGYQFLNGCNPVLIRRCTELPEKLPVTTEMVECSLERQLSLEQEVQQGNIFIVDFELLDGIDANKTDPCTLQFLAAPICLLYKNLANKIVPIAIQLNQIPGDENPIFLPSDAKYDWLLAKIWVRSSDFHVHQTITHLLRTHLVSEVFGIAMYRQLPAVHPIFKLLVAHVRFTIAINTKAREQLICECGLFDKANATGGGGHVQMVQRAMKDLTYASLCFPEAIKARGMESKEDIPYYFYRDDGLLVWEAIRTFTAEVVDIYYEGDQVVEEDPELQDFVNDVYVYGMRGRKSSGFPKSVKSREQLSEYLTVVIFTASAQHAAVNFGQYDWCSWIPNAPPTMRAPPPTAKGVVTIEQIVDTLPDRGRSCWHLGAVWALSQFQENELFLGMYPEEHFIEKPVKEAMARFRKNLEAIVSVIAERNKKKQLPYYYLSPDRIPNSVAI

[2] = target: T2, Polyunsaturated fatty acid lipoxygenase ALOX12 (Homo sapiens) (UniProt P18054); assay: Modulation of 12-LO-mediated 12-HETE level in human M2 macrophages derived from IL4-polarized human monocyte derived macrophages at 3 uM preincubated for 15 mins followed by Escherichia coli (O6:K2:H1) challenge for 90 mins by LC-MS/MS analysis
T2 sequence (whole entry): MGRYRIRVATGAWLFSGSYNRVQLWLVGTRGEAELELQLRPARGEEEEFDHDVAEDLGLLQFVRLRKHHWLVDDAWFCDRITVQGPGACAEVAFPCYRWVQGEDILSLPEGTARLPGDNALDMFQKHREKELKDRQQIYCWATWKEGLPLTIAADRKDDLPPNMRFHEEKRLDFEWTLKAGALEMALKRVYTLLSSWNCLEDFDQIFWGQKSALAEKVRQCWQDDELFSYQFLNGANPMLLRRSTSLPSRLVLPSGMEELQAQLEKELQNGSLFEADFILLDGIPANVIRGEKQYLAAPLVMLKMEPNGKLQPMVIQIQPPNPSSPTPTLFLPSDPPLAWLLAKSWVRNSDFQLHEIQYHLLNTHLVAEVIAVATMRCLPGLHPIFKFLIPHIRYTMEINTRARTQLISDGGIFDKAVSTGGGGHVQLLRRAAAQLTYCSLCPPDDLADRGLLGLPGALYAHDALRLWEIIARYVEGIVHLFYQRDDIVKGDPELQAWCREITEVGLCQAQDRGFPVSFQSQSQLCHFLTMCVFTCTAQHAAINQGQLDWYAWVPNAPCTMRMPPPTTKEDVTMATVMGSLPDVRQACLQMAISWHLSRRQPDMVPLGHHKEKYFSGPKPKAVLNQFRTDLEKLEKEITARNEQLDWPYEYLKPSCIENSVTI
Summary of the method: (§1)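 Monocytes differentiated 6 days with M-CSF (20 ng/ml), then polarized 48 h with IL-4 20 ng/ml (M2). Cells (2 × 10^6) in PBS/1 mM CaCl2 pre-incubated 15 min at 37 °C with 3 µM compound or 0.1% DMSO, then challenged with E. coli O6:K2:H1 (1:50) for 90 min. Lipid mediators extracted by SPE with deuterated internal standards and quantified by UPLC-MS/MS as % of vehicle.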

[3] = target: T3, Polyunsaturated fatty acid lipoxygenase ALOX15 (Homo sapiens) (UniProt P16050); assay: Modulation of 15-LO-mediated 15-HEPE level in human M2 macrophages derived from IL4-polarized human monocyte derived macrophages at 3 uM preincubated for 15 mins followed by Escherichia coli (O6:K2:H1) challenge for 90 mins by LC-MS/MS analysis; summary of the method: as §1
T3 sequence (whole entry): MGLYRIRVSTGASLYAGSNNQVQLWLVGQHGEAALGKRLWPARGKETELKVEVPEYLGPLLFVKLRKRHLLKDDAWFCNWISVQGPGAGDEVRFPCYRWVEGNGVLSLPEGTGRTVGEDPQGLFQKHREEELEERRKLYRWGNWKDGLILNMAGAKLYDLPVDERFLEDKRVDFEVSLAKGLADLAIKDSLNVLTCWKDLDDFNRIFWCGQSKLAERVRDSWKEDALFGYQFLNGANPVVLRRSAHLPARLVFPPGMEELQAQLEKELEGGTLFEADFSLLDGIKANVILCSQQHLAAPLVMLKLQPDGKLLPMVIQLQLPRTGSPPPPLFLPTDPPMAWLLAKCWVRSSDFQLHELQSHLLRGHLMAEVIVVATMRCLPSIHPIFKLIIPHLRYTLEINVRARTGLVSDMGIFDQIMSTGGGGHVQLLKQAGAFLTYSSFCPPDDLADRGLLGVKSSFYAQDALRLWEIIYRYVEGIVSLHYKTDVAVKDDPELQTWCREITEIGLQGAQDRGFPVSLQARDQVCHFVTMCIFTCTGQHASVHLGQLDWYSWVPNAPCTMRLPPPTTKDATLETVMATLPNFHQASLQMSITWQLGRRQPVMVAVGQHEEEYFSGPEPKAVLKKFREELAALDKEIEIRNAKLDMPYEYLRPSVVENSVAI

Homo sapiens = species: Homo sapiens; assay: Modulation of LO-mediated 5,15-DiHETE level in human M2 macrophages derived from IL4-polarized human monocyte derived macrophages at 3 uM preincubated for 15 mins followed by Escherichia coli (O6:K2:H1) challenge for 90 mins by LC-MS/MS analysis; summary of the method: as §1
Neutrophil = assay: Cytotoxicity against human neutrophils at 10 uM; assay type: cell-based
[4] = target: T1, Polyunsaturated fatty acid 5-lipoxygenase (Homo sapiens); assay: Inhibition of nuclear localization of 5-LO (unknown origin) expressed in HEK293 cells at 10 uM preincubated for 10 mins followed by Ca2+ ionophore A23187 stimulation for 20 mins and measured after 1 hr by DAPI staining-based immunofluorescence microscopic analysis; assay type: cell-based
Summary of the method: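 HEK293 cells stably expressing 5-LO and FLAP, on poly-L-lysine coverslips, pre-incubated 10 min with 10 µM compound or 0.1% DMSO, then stimulated with 2.5 µM A23187 for 20 min at 37 °C. After fixation and permeabilization, stained with anti-5-LO and anti-FLAP antibodies and fluorescent secondaries; imaged by immunofluorescence microscopy, 100 cells from three experiments.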

[5] = target: T3, Polyunsaturated fatty acid lipoxygenase ALOX15 (Homo sapiens); assay: Modulation of 15-LO-mediated 15-HETE level in human M2 macrophages derived from IL4-polarized human monocyte derived macrophages at 3 uM preincubated for 15 mins followed by Escherichia coli (O6:K2:H1) challenge for 90 mins by LC-MS/MS analysis; summary of the method: as §1

## O=C(O)c1ccc(N(Cc2cccc(OCc3ccccc3)c2)S(=O)(=O)c2ccc(-c3ccccc3)cc2)cc1
[1]
  inhibition: Active
[2]
  Activity: 151%
[3]
  Activity: 125%
Homo sapiens
  Activity: 122%
Neutrophil
  Activity: Non-Toxic
[4]
  inhibition: inactive
[5]
  Activity: 135%

Source: ChEMBL document CHEMBL4270576, “Discovery of a benzenesulfonamide-based dual inhibitor of microsomal prostaglandin E2 synthase-1 and 5-lipoxygenase that favorably modulates lipid mediator biosynthesis in inflammation” (Eur J Med Chem, 2018)
